MT1-MMP act inh = MT1-MMP (human) activation inhibition. 360,000 tested, 0.061% active. HT1080 RFP-PRO-GFP cells, GFP/RFP ratio fluorescence, overnight; percent of plate control window, DMSO zero. AID 651647. P50281. GFP/RFP ratio change, % at 20 µM;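 active means GFP/RFP ratio change of at least 30% with cell ATP level not reduced by more than half and red fluorescence within 50% of control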
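Assay system: RFP-PRO-GFP reporter HT1080 cells; read-out basis: GFP/RFP fluorescence ratio; benchmarks: DMSO wells and RFP-L50D-GFP cells; doses: 20 µM single dose, 1% DMSO; schedule: overnight cell settling, then overnight compound exposure, 37 °C, 5% CO2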
HGIII-sPLA2 inh = Blocks human group III sPLA2 activity. Q9NZ20. AID 743126. inhibition, % at 12.2 µM. 370,000 tested, 0.56% active. QFRET BODIPY PC-A2 liposome hydrolysis, fluorescence;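 active means inhibition above mean plus 3 SD of compounds lying within the high and low control bounds, cut at about 19% in these data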;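 further: 0% = median of test compound wells and 100% = no enzyme DMSO wells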
Target sequence (Q9NZ20 whole entry, looked up): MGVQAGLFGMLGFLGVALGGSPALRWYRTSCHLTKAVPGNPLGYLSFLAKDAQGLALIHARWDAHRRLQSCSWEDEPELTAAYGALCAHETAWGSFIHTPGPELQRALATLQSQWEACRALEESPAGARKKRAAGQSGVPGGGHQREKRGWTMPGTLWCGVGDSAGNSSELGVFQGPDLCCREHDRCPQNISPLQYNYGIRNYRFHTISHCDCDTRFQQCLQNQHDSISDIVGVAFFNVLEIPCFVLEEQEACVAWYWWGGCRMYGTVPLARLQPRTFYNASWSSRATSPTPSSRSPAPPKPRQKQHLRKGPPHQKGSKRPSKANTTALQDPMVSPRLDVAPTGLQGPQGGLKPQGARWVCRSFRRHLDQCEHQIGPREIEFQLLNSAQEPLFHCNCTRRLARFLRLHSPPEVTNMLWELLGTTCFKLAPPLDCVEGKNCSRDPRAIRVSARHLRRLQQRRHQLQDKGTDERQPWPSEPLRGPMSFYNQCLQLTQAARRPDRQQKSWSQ
Efflux pump inh = antifungal efflux pump inhibition, Nile Red retention; S. cerevisiae Candida pump triplex; inhibition, % at 10 µM; 330,000 tested, 0.44% active;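 active means plate passing quality check with inhibition over a set limit, or well fluorescence over plate mean plus 4 SD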;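 further: Nile Red retained in pooled yeast measured as flow cytometry median fluorescence; 0% = buffer negative control and 100% = Enniatin B positive control; higher means more Nile Red kept so more efflux inhibition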
TAG inh = triacylglycerol accumulation inhibition. 230,000 tested, 0.66% active. AID 651582. H9c2 cells, Nile Red lipid (TAG) fluorescence; cells loaded with 200 µM oleic acid. inhibition, % at 12.5 µM;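 active means pattern-corrected inhibition of lipid staining of at least 50% with the nuclear-stain viability signal not falling by more than 50%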;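 further: 0% = DMSO wells and 100% = triacsin C control wells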
TAG conf = confirmation of triacylglycerol accumulation inhibitors; inhibition, % at 12.5 µM; H9c2 lipid accumulation, Nile Red fluorescence; cells loaded with 200 µM oleic acid; shares compounds with TAG inh; 990 tested, 71% active;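 active means mean inhibition across replicates of 40% or more; inactive means mean inhibition below 40%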;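 further: plate controls were DMSO only wells for no effect and Triacsin C treated wells for full effect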
* hit, by the source's call. Compounds with a hit are over-represented: about 1.3% of the library has one in this group of screens.

What do the screens show for `c1ccc(Oc2nc(-c3ccccn3)nc3ccccc23)cc1`?
MT1-MMP act inh: -4.4; HGIII-sPLA2 inh: 18.3; Efflux pump inh: 0.0; TAG inh: 72.5*; TAG conf: 50.9*

What do the screens show for `C[n+]1ccc(/C=C/c2c[nH]c3ccc(F)cc23)cc1`?
MT1-MMP act inh: -137.4; HGIII-sPLA2 inh: -28.4; Efflux pump inh: 4.2

Results for CCCCOc1cccc(C(=O)Nc2ccc(NC(=O)c3cccs3)cc2)c1 ?
MT1-MMP act inh: 2.0; HGIII-sPLA2 inh: 7.1; Efflux pump inh: 0.7

How did COc1ccc(Nc2ccc(Nc3ccc(OC)cc3)nn2)cc1 do in these assays?
MT1-MMP act inh: 0.2; HGIII-sPLA2 inh: 1.8; Efflux pump inh: -0.2

What do the screens show for `Cc1cc(NC(=O)CSc2nc(-c3cccs3)nc3ccccc23)no1`?
MT1-MMP act inh: 2.0; HGIII-sPLA2 inh: -1.4; Efflux pump inh: 0.2; TAG inh: 78.3*; TAG conf: 72.6*

How did Cc1ccc(N2C(=O)C3CC(c4ccccc4)=C4C5C=CC(C6C(=O)N(c7ccc(C)cc7C)C(=O)C56)C4C3C2=O)c(C)c1 (configuration not stated) do in these assays?
MT1-MMP act inh: -5.0; Efflux pump inh: 0.2; TAG inh: 51.1*; TAG conf: 53.2*

Results for CCCC(=O)Nc1nc2ccc(NC(=O)c3ccccc3F)cc2s1 ?
MT1-MMP act inh: -7.9; HGIII-sPLA2 inh: -2.4; Efflux pump inh: 0.0; TAG inh: 52.2*; TAG conf: 81.5*

Results for OCC1OC(n2ccc3c(NO)ncnc32)C(O)C1O (configuration not stated) ?
MT1-MMP act inh: -28.6; HGIII-sPLA2 inh: -3.9; TAG inh: 130.3

Results for N#CC1=C(SCC(=O)c2ccc(Br)cc2)NC2=C(C(=O)CCC2)C1c1ccco1 (configuration not stated) ?
MT1-MMP act inh: -16.4; HGIII-sPLA2 inh: -11.8; Efflux pump inh: -0.1; TAG inh: 57.2*; TAG conf: 39.5

Results for CC(=O)[C@@]1(O)CC[C@H]2[C@@H]3CCC4=CC(=O)CC[C@]4(C)[C@H]3CC[C@@]21C ?
MT1-MMP act inh: 2.8; HGIII-sPLA2 inh: 5.5; Efflux pump inh: 0.7; TAG inh: -12.6

What do the screens show for `COc1cc(C2OC(=O)C3C(c4ccc(OC(C)=O)c(OC)c4)OC(=O)C23)ccc1OC(C)=O` (configuration not stated)?
MT1-MMP act inh: 0.4; HGIII-sPLA2 inh: 15.5; Efflux pump inh: 0.0; TAG inh: 1.3

Results for Cc1ccc(/C=N/NC(=O)c2cc(-c3cccnc3)nc3ccccc23)cc1 ?
MT1-MMP act inh: 12.6; HGIII-sPLA2 inh: -7.4; Efflux pump inh: -0.1; TAG inh: 56.7*; TAG conf: 48.7*

Results for O=C1COC(c2ccccc2)=CN1Cc1ccccc1 ?
MT1-MMP act inh: -0.5; HGIII-sPLA2 inh: -26.7; TAG inh: 13.9

Results for O=C(Nc1nc2ccc(C(=O)N3CCCCC3)cc2s1)C1CCCCC1 ?
MT1-MMP act inh: -2.2; HGIII-sPLA2 inh: 0.1; Efflux pump inh: -0.1; TAG inh: 63.7*; TAG conf: 68.2*

How did CC(C)CNC(=S)NC(=O)c1csc([N+](=O)[O-])c1 do in these assays?
MT1-MMP act inh: -0.5; HGIII-sPLA2 inh: 11.5; Efflux pump inh: 0.2; TAG inh: 6.1

How did CC(C)(C)NC(=O)C(=O)NNC(=O)c1cccc(F)c1 do in these assays?
MT1-MMP act inh: -4.9; HGIII-sPLA2 inh: 1.2; Efflux pump inh: 0.0; TAG inh: 12.6

What do the screens show for `COc1ccccc1-c1cc(C(F)(F)F)nc(S(=O)(=O)CCCC(=O)NC(C)C)n1`?
MT1-MMP act inh: 7.8; HGIII-sPLA2 inh: 0.1; Efflux pump inh: 0.1; TAG inh: 65.8*; TAG conf: 89.9*

Results for COC(=O)c1cc(C(=O)N2CCN(c3cccc(Cl)c3)CC2)cc([N+](=O)[O-])c1 ?
MT1-MMP act inh: 6.7; HGIII-sPLA2 inh: -4.9; Efflux pump inh: 0.0; TAG inh: 63.5*; TAG conf: 56.3*

What do the screens show for `COc1cccc(/C=C/C(=O)NNC(=O)c2ccccc2)c1OC`?
MT1-MMP act inh: -1.1; HGIII-sPLA2 inh: -5.2; Efflux pump inh: 0.1; TAG inh: -4.7

Results for COc1ccc2nc(SCC(=O)N3CC(=O)Nc4ccccc43)c(C#N)cc2c1 ?
MT1-MMP act inh: -112.1; HGIII-sPLA2 inh: 1.9; Efflux pump inh: 0.0; TAG inh: 54.3*; TAG conf: 39.4

Results for CCN(CC(=O)Nc1ccc(C(=O)Nc2ccc(OC)cc2)cc1)Cc1nc2ccccc2c(=O)[nH]1 ?
MT1-MMP act inh: -4.3; HGIII-sPLA2 inh: -1.3; Efflux pump inh: 0.1; TAG inh: 54.7*; TAG conf: 50.5*

What do the screens show for `CCCS(=O)(=O)NC(=O)C1(C)CCN(C(=O)c2cccc(C(F)(F)F)c2)C1` (configuration not stated)?
MT1-MMP act inh: 10.1; HGIII-sPLA2 inh: 10.3; TAG inh: -1.2

Results for COc1cc(C#Cc2c(-c3cncn3C)n(C)c3ccc(-c4ccc5[nH]ccc5c4)cc23)cc(OC)c1 ?
MT1-MMP act inh: -6.0; HGIII-sPLA2 inh: 1.1; Efflux pump inh: 0.1; TAG inh: 92.6*; TAG conf: 92.0*

Results for COc1cc(-c2cc(NC=O)c3ncc(-c4cccc(C(=O)N(C)C)c4)n3c2)cc(OC)c1OC ?
MT1-MMP act inh: -1.2; HGIII-sPLA2 inh: 1.7; TAG inh: 58.2*; TAG conf: 71.6*

Results for O=C(NCc1nnnn1-c1ccc(F)cc1)c1ccc([N+](=O)[O-])o1 ?
MT1-MMP act inh: 3.5; HGIII-sPLA2 inh: -10.6; Efflux pump inh: 0.2; TAG inh: 64.9*; TAG conf: 81.7*

Results for CN(C)CCCN1c2ccccc2Sc2ccc3ccccc3c21 ?
MT1-MMP act inh: -9.9; HGIII-sPLA2 inh: -2.4; TAG inh: 50.5*; TAG conf: 59.8*

How did CN(Cc1ccc(Cl)cc1)C(=O)CCl do in these assays?
MT1-MMP act inh: -2.6; HGIII-sPLA2 inh: 2.8; Efflux pump inh: 0.3; TAG inh: 51.6*; TAG conf: 59.5*

What do the screens show for `COc1ccc2c(c1)nc(SCC(O)c1ccccc1)n2C` (configuration not stated)?
MT1-MMP act inh: 2.2; HGIII-sPLA2 inh: 1.7; Efflux pump inh: -0.1; TAG inh: -13.5

What do the screens show for `Cc1ccc(CNC(=O)c2ccc(N3CCC4(CC3)CC(c3ccccc3)=NO4)c(NC(=O)c3ccc(Cl)c([N+](=O)[O-])c3)c2)cc1`?
MT1-MMP act inh: 3.3; HGIII-sPLA2 inh: -0.3; Efflux pump inh: 0.1; TAG inh: 51.1*; TAG conf: 36.6

What do the screens show for `COc1ccc(S(=O)(=O)N(C)C[C@@H]2OCCCC[C@H](C)Oc3ccc(NC(=O)Nc4ccc(C(F)(F)F)cc4)cc3C(=O)N([C@H](C)CO)C[C@H]2C)cc1`?
MT1-MMP act inh: 0.2; HGIII-sPLA2 inh: -36.0; TAG inh: 59.4*; TAG conf: 43.7*

How did COC(=O)C1=C(C)N(C)C(=NCc2ccc(OC)cc2)NC1c1cccc(Cl)c1 (configuration not stated) do in these assays?
HGIII-sPLA2 inh: 1.0

Compound activity deposited in PubChem BioAssay by several laboratories.
